Consider eight molecules from ChEMBL document CHEMBL1125826, “Synthesis and biological activity of 5-amino- and 5-hydroxyquinolones, and the overwhelming influence of the remote N1-substituent in determining the structure-activity relationship” (1991).

Holding throughout (assay type): functional
One experiment deals with Streptococcus pneumoniae. Put plainly: Antibacterial activity was determined against gram positive organism, Streptococcus pneumoniae SV-1. Particulars: Streptococcus pneumoniae; read-out: MIC. An outline of the steps:
(§1)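 MIC (µg/mL) by standard microtitration against a panel of 10 Gram-positive and Gram-negative organisms; values averaged from multiple experiments.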

The test system of experiment [1] is Staphylococcus aureus. As to the kind of experiment: Antibacterial activity was determined against gram positive organism, Staphylococcus aureus UC76. The procedure, abridged: as §1
Experiment [2] concerns Bacteria. As to the kind of experiment: Antibacterial activity was determined against gram negative organism, Providencia rettgeri. M1771. Particulars: Bacteria; read-out: MIC. An outline of the steps:
as §1

For another experiment, the system named is Klebsiella pneumoniae. Put plainly: Antibacterial activity was determined against gram negative organism, Klebsiella pneumoniae MGH-2. Conditions: Klebsiella pneumoniae; read-out: MIC. The procedure, abridged:
as §1

Another experiment deals with Pseudomonas aeruginosa. As to the kind of experiment: Antibacterial activity was determined against gram negative organism, Pseudomonas aeruginosa UI-18. Particulars: Pseudomonas aeruginosa; read-out: MIC. The procedure, abridged: as §1
For the next experiment, the system named is Enterococcus faecalis. As to the kind of experiment: Antibacterial activity was determined against gram positive organism, Streptococcus faecalis MGH-2. Particulars: Enterococcus faecalis; read-out: MIC. The procedure, abridged:
as §1

In experiment [3] the test system is Bacteria. As to the kind of experiment: MIC ratio measured as the mean MICs of gram-negative bacteria. The procedure, abridged: (§2)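 Geometric mean of the microtitration MICs (µg/mL) over the Gram-negative organisms, and separately over the Gram-positive organisms, of the 10-strain panel; individual MICs averaged from multiple experiments.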
Experiment [4] relates to Staphylococcus aureus. As to the kind of experiment: Antibacterial activity was determined against gram positive organism, Staphylococcus aureus H228. Conditions: Staphylococcus aureus; read-out: MIC. The procedure, abridged: as §1
For another experiment, the system named is Escherichia coli. As to the kind of experiment: Antibacterial activity was determined against gram negative organism, Escherichia coli vogel. Conditions: Escherichia coli; read-out: MIC. The procedure, abridged:
as §1

Experiment [5] has as its system Bacteria. As to the kind of experiment: MIC ratio measured as the mean MICs of gram-positive bacteria. The procedure, abridged: as §2
Experiment [6] has as its target DNA gyrase (Escherichia coli) (UniProt P0AES6+P0AES4). Put plainly: Minimum inhibitory concentration against Escherichia coli DNA-gyrase in supercoiling assay.
For a further experiment, the system named is Streptococcus pyogenes. Put plainly: Antibacterial activity was determined against gram positive organism, Streptococcus pyogenes C203. Particulars: Streptococcus pyogenes; read-out: MIC. An outline of the steps: as §1
Another experiment has as its system Enterobacter cloacae. As to the kind of experiment: Antibacterial activity was determined against gram negative organism, Enterobacter cloacae MA2646. Conditions: Enterobacter cloacae; read-out: MIC.
Setting [7] is: Staphylococcus aureus, read-out: MIC.

Converted amounts (≈) assume the structure as drawn.

Regarding `CCn1cc(C(=O)O)c(=O)c2cc(F)c(N3CCNC(C)C3)c(F)c21` (configuration not stated) [LOMEFLOXACIN], the MIC was 1.6 µg/mL (≈ 4.55 µM) with Streptococcus pneumoniae; 0.4 µg/mL (≈ 1.14 µM) with Staphylococcus aureus [1]; 0.4 µg/mL (≈ 1.14 µM) with Bacteria [2]; 0.2 µg/mL (≈ 0.569 µM) with Klebsiella pneumoniae; 1.6 µg/mL (≈ 4.55 µM) with Pseudomonas aeruginosa; 3.1 µg/mL (≈ 8.82 µM) with Enterococcus faecalis. The MIC was found to be 1.6 µg/mL (≈ 4.55 µM) with Staphylococcus aureus [4]; 0.1 µg/mL (≈ 0.285 µM) in the experiment on Escherichia coli; 2.5 µg/mL (≈ 7.12 µM) in experiment [6]; 3.1 µg/mL (≈ 8.82 µM) in the experiment on Streptococcus pyogenes; 0.1 µg/mL (≈ 0.285 µM) in the experiment on Enterobacter cloacae. For the same molecule, the Geometric mean MIC over Gram-negative bacteria (µg/mL) with Bacteria [3] was found to be 0.26. Besides, in the experiment with Bacteria [5], the “Geometric mean MIC over Gram-positive bacteria (µg/mL)” value stood at 1.58.

In the case of `CCn1cc(C(=O)O)c(=O)c2c(N)c(F)c(N3CCC(N)C3)c(F)c21` (configuration not stated), the MIC in the experiment on Streptococcus pneumoniae was determined as 0.8 µg/mL (≈ 2.27 µM); in the experiment on Staphylococcus aureus [1] (setting [7]), 0.2 µg/mL (≈ 0.568 µM); with Bacteria [2] it was 0.4 µg/mL (≈ 1.14 µM); in the experiment on Klebsiella pneumoniae, 0.2 µg/mL (≈ 0.568 µM); in the experiment with Pseudomonas aeruginosa it was 1.6 µg/mL (≈ 4.54 µM); in the experiment with Enterococcus faecalis it was 0.8 µg/mL (≈ 2.27 µM). The MIC stood at 0.4 µg/mL (≈ 1.14 µM) in the experiment with Staphylococcus aureus [4]; 0.1 µg/mL (≈ 0.284 µM) with Escherichia coli; 2.5 µg/mL (≈ 7.1 µM) in experiment [6]; 0.8 µg/mL (≈ 2.27 µM) with Streptococcus pyogenes; 0.2 µg/mL (≈ 0.568 µM) in the experiment on Enterobacter cloacae. Besides, the Geometric mean MIC over Gram-negative bacteria (µg/mL) in the experiment with Bacteria [3] was 0.3. Also, the “Geometric mean MIC over Gram-positive bacteria (µg/mL)” value in the experiment with Bacteria [5] is 0.53.

As for `CCn1cc(C(=O)O)c(=O)c2c(N)c(F)c(N3CCNC(C)C3)c(F)c21` (configuration not stated), the MIC stood at 3.1 µg/mL (≈ 8.46 µM) with Streptococcus pneumoniae; 0.4 µg/mL (≈ 1.09 µM) in the experiment on Staphylococcus aureus [1] (setting [7]); 1.6 µg/mL (≈ 4.37 µM) in the experiment on Bacteria [2]; 0.4 µg/mL (≈ 1.09 µM) in the experiment on Klebsiella pneumoniae; 3.1 µg/mL (≈ 8.46 µM) with Pseudomonas aeruginosa; 3.1 µg/mL (≈ 8.46 µM) in the experiment on Enterococcus faecalis. In addition, the MIC came out at 1.6 µg/mL (≈ 4.37 µM) in the experiment with Staphylococcus aureus [4]; 0.2 µg/mL (≈ 0.546 µM) in the experiment on Escherichia coli; 7.5 µg/mL (≈ 20.5 µM) in experiment [6]; 6.3 µg/mL (≈ 17.2 µM) in the experiment on Streptococcus pyogenes; 0.2 µg/mL (≈ 0.546 µM) in the experiment with Enterobacter cloacae. Further, in the experiment on Bacteria [3], the Geometric mean MIC over Gram-negative bacteria (µg/mL) amounted to 0.6. In the experiment with Bacteria [5], the “Geometric mean MIC over Gram-positive bacteria (µg/mL)” value came out at 2.07.

In the case of `CCn1cc(C(=O)O)c(=O)c2c(N)c(F)c(N3CCNCC3)cc21`, the MIC with Streptococcus pneumoniae came out at 0.1 µg/mL (≈ 0.299 µM); in the experiment on Staphylococcus aureus [1] (setting [7]), 0.05 µg/mL (≈ 0.15 µM); in the experiment with Bacteria [2], 1.6 µg/mL (≈ 4.79 µM); with Klebsiella pneumoniae, 0.4 µg/mL (≈ 1.2 µM); in the experiment with Pseudomonas aeruginosa it was 3.1 µg/mL (≈ 9.27 µM); in the experiment with Enterococcus faecalis it was 0.2 µg/mL (≈ 0.598 µM). For the same molecule, the MIC in the experiment with Staphylococcus aureus [4] was 0.4 µg/mL (≈ 1.2 µM); with Escherichia coli it was 0.2 µg/mL (≈ 0.598 µM); in [6] it was 2.5 µg/mL (≈ 7.48 µM); with Streptococcus pyogenes, 0.05 µg/mL (≈ 0.15 µM); with Enterobacter cloacae it was 0.2 µg/mL (≈ 0.598 µM). For the same molecule, the Geometric mean MIC over Gram-negative bacteria (µg/mL) in the experiment on Bacteria [3] came out at 0.6. Moreover, the “Geometric mean MIC over Gram-positive bacteria (µg/mL)” value in the experiment with Bacteria [5] worked out at 0.11.

`CCn1cc(C(=O)O)c(=O)c2cc(F)c(N3CCC(N)C3)c(F)c21` (configuration not stated): the MIC was determined as 0.4 µg/mL (≈ 1.19 µM) in the experiment on Streptococcus pneumoniae; 0.1 µg/mL (≈ 0.296 µM) against Staphylococcus aureus [1]; 0.2 µg/mL (≈ 0.593 µM) in the experiment with Bacteria [2]; 0.2 µg/mL (≈ 0.593 µM) in the experiment on Klebsiella pneumoniae; 0.4 µg/mL (≈ 1.19 µM) with Pseudomonas aeruginosa; 0.4 µg/mL (≈ 1.19 µM) with Enterococcus faecalis. The MIC in the experiment on Staphylococcus aureus [4] is 0.4 µg/mL (≈ 1.19 µM); in the experiment on Escherichia coli, 0.1 µg/mL (≈ 0.296 µM); in experiment [6] it was 2.5 µg/mL (≈ 7.41 µM); in the experiment on Streptococcus pyogenes, 0.2 µg/mL (≈ 0.593 µM); in the experiment with Enterobacter cloacae, 0.1 µg/mL (≈ 0.296 µM). Also, the Geometric mean MIC over Gram-negative bacteria (µg/mL) in the experiment on Bacteria [3] stood at 0.17. In the experiment with Bacteria [5], the “Geometric mean MIC over Gram-positive bacteria (µg/mL)” value is reported as 0.27.

Turning to `CCn1cc(C(=O)O)c(=O)c2c(O)c(F)c(N3CCNC(C)C3)c(F)c21` (configuration not stated), the MIC is 12.5 µg/mL (≈ 34 µM) in the experiment with Streptococcus pneumoniae; 1.6 µg/mL (≈ 4.36 µM) with Staphylococcus aureus [1] (setting [7]); 1.6 µg/mL (≈ 4.36 µM) with Bacteria [2]; 0.8 µg/mL (≈ 2.18 µM) in the experiment on Klebsiella pneumoniae; 12.5 µg/mL (≈ 34 µM) with Pseudomonas aeruginosa; 12.5 µg/mL (≈ 34 µM) in the experiment with Enterococcus faecalis. Further, the MIC was found to be 6.3 µg/mL (≈ 17.1 µM) in the experiment with Staphylococcus aureus [4]; 0.4 µg/mL (≈ 1.09 µM) in the experiment on Escherichia coli; 5 µg/mL (≈ 13.6 µM) in experiment [6]; 12.5 µg/mL (≈ 34 µM) in the experiment on Streptococcus pyogenes; 0.4 µg/mL (≈ 1.09 µM) with Enterobacter cloacae.

Turning to `CCNCC1CCN(c2cc3c(cc2F)c(=O)c(C(=O)O)cn3CC)C1` (configuration not stated), the MIC with Streptococcus pneumoniae worked out at 0.2 µg/mL (≈ 0.553 µM); against Staphylococcus aureus [1], 0.1 µg/mL (≈ 0.277 µM); with Bacteria [2] it was 1.6 µg/mL (≈ 4.43 µM); with Klebsiella pneumoniae it was 0.4 µg/mL (≈ 1.11 µM); with Pseudomonas aeruginosa it was 3.1 µg/mL (≈ 8.58 µM); in the experiment with Enterococcus faecalis, 0.2 µg/mL (≈ 0.553 µM). Also, the MIC with Staphylococcus aureus [4] amounted to 0.2 µg/mL (≈ 0.553 µM); in the experiment on Escherichia coli it was 0.1 µg/mL (≈ 0.277 µM); in experiment [6], 2.5 µg/mL (≈ 6.92 µM); with Streptococcus pyogenes, 0.1 µg/mL (≈ 0.277 µM); in the experiment on Enterobacter cloacae, 0.4 µg/mL (≈ 1.11 µM). In addition, the Geometric mean MIC over Gram-negative bacteria (µg/mL) in the experiment on Bacteria [3] worked out at 0.6. Also, in the experiment with Bacteria [5], the “Geometric mean MIC over Gram-positive bacteria (µg/mL)” value was determined as 0.15.

In the case of `CCNCC1CCN(c2cc3c(c(N)c2F)c(=O)c(C(=O)O)cn3CC)C1` (configuration not stated), the MIC was 0.4 µg/mL (≈ 1.06 µM) in the experiment with Streptococcus pneumoniae; 0.1 µg/mL (≈ 0.266 µM) in the experiment on Staphylococcus aureus [1] (setting [7]); 12.5 µg/mL (≈ 33.2 µM) in the experiment with Bacteria [2]; 3.1 µg/mL (≈ 8.24 µM) with Klebsiella pneumoniae; 25 µg/mL (≈ 66.4 µM) with Pseudomonas aeruginosa; 0.8 µg/mL (≈ 2.13 µM) in the experiment on Enterococcus faecalis. For the same molecule, the MIC in the experiment on Staphylococcus aureus [4] amounted to 0.8 µg/mL (≈ 2.13 µM); in the experiment on Escherichia coli, 0.8 µg/mL (≈ 2.13 µM); in experiment [6], 7.5 µg/mL (≈ 19.9 µM); in the experiment on Streptococcus pyogenes, 0.8 µg/mL (≈ 2.13 µM); with Enterobacter cloacae, 1.6 µg/mL (≈ 4.25 µM). Moreover, the Geometric mean MIC over Gram-negative bacteria (µg/mL) in the experiment with Bacteria [3] stood at 4.15. Further, the “Geometric mean MIC over Gram-positive bacteria (µg/mL)” value in the experiment with Bacteria [5] is on record as 0.46.
